Bioassay records (PubChem BioAssay)
ABHD5 PLIN5 PPI: inhibitors of human ABHD5-perilipin-5 interaction | 0.78% of 360,000 active | Split G. princeps luciferase complementation, luminescence, 4 h | inhibition, % at 4 µM;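 active = inhibition above the mean inhibition across every tested compound plus 3 SD, cut at about 22% in these data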;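 note: 0% = DMSO only wells and the 100% control is not disclosed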
Mdm2-MdmX inh: human Mdm2/MdmX binding inhibition; O15151+Q00987; inhibition, % at 8 µM; SaOS-2 split-luciferase Mdm2/MdmX complementation, luminescence; 3% of 330,000 active; AID 485346;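 active = inhibition of at least 50% at 8 µM in the primary screen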
Target sequence (O15151 whole entry, looked up): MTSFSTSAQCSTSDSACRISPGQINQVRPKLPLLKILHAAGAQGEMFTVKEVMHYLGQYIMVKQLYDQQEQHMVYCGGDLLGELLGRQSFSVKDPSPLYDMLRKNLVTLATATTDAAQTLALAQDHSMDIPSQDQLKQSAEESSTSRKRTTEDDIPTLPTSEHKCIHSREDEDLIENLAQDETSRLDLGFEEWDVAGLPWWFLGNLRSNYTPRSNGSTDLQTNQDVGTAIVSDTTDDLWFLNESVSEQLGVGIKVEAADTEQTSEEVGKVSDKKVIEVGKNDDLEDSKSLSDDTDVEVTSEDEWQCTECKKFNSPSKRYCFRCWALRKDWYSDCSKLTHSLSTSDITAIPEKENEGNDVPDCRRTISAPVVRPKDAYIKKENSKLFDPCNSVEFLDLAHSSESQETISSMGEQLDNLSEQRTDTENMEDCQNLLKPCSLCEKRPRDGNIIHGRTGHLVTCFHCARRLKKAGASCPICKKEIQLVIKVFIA
Target sequence (Q00987 whole entry, looked up): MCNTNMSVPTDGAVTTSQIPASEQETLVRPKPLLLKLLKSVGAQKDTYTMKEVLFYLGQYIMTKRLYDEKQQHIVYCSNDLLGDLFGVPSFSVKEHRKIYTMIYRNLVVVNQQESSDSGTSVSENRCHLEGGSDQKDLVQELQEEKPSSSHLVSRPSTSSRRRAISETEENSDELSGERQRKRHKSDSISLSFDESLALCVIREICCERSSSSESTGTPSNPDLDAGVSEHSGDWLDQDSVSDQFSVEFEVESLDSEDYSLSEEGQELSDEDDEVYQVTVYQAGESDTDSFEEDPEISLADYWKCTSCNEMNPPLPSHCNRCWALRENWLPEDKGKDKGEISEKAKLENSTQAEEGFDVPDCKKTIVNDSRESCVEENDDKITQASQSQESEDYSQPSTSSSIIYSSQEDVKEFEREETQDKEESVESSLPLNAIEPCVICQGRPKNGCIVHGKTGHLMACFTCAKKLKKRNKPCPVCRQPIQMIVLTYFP
UPR CHOP act: activators of apoptotic arm of unfolded protein response (CHOP); CHO-CHOP luciferase reporter, UPR activation, luminescence; percent of tunicamycin response over DMSO baseline; activation, % at 10 µM; 0.34% of 330,000 active;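 active = at 10 µM dose, activation of 40% or more, normalized to positive control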;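 note: 100% = tunicamycin at 10 µg/mL and 0% = DMSO alone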
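Test system: CHO-CHOP cells, stable luciferase reporter of PERK-eIF2a-CHOP signalling | Quantity: 500 CHO-CHOP cells per well | Buffer or medium: F12 plus 10% serum | Compound dosing: 10 µM single point, 0.5% DMSO | Schedule: 6 h compound treatment, 37 °C | Signal: Luciferase luminescence | Control set: Tunicamycin high control, DMSO low control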
Granule exo inh: blocks lytic granule exocytosis | TALL-104 LAMP-1 surface exposure, flow cytometry; cells stimulated with thapsigargin and PMA | inhibition, % at 10 µM | 0.66% of 360,000 active;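 active = inhibition above about 55%, limit read from the data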
XBP1 UPR activ: adaptive UPR (XBP1) activation; CHO-XBP1 luciferase reporter, IRE1-XBP1 UPR activation, luminescence; percent of tunicamycin response, DMSO as zero; activation, % at 20 µM; 0.33% of 330,000 active;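 active = versus positive control, 20 µM dose yields 30% or more activation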;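 note: 100% = tunicamycin at 10 µg/mL and 0% = DMSO only wells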
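Material: CHO-XBP1 cells stably carrying IRE1-XBP1-driven luciferase reporter / Amount: 1000 cells per well / Compound: 20 µM, 1% DMSO / Times: 6 h treatment, 37 °C / Detection: luciferase luminescence / Measure: % activation of reporter signal versus tunicamycin and DMSO controls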
UPR CHOP confirm: confirmation of apoptotic unfolded protein response (CHOP) activators; shares compounds with UPR CHOP act; CHO-CHOP cells, CHOP-luciferase reporter luminescence; percent of tunicamycin response, DMSO as zero; activation, % at 10 µM; 64% of 1,000 active; AID 463112; in the data active = activation above about 33%;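 note: 0% = DMSO wells and 100% = tunicamycin 10 µg/mL wells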
UPR XBP1 confirm: adaptive UPR (XBP1) activation, confirmed. shares compounds with XBP1 UPR activ. CHO-XBP1 IRE1-XBP1 luciferase reporter, luminescence. activation, % at 20 µM. 63% of 1,000 active;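 active = reporter signal at least 30% of the positive control's activation in two or more of four replicate wells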;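 note: plate controls were DMSO negative control for no effect and tunicamycin 10 µg/mL positive control for full effect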
Mdm2 MdmX conf: confirmation of human Mdm2/MdmX interaction inhibitors; shares compounds with Mdm2-MdmX inh; Mdm2-MdmX binding, luminescent assay; inhibition, % at 8 µM; 55% of 10,000 active; in the data active = inhibition above about 40%
FLuc counter: inhibits full-length luciferase, flagging false Mdm2/MdmX hits; shares compounds with Mdm2-MdmX inh; SaOS-2 full-length luciferase counterscreen, luminescence; 77% of 6,200 active; inhibition, % at 8 µM;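 active = mean inhibition at 8 µM reaching about 37%, which flags the compound as non-specific, limit read from the data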;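 note: p53-null SaOS-2 cells with luciferase driven by a doxycycline-inducible promoter; compound on cells about two nights before reading with doxycycline added after day one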
The depositor's hits bear a star; u = inconclusive; x = not tested or not shown. In the library only some 4% were active in any assay of this set; here they are far more common.

SMILES	ABHD5 PLIN5 PPI	Mdm2-MdmX inh	UPR CHOP act	Granule exo inh	XBP1 UPR activ	UPR CHOP confirm	Mdm2 MdmX conf	FLuc counter	others
CCCCCNC(=O)C(c1cccc2ccccc12)n1c(=O)c(-c2ccccc2)nc2ccccc21 (centres undefined)	-2	x	x	-4	x	x	x	x
CCOC(=O)C(=CNc1nc(-c2ccccc2)c(C(=O)Nc2ccc(-c3ccccc3)cc2)s1)C(=O)OCC	-1	71*	73*	0	209*	43*	15	x	UPR XBP1 confirm=133*
Cc1cc(N/N=C/c2ccccc2[N+](=O)[O-])nc(-n2nc(C)cc2C)n1	-7	53*	121*	24	12	94*	37	43*
C=CCOc1ccc(/C=C/C(=O)N2CCCN(S(=O)(=O)c3c(C)noc3C)CC2)cc1	2	3	1	-4	-4	x	x	x
O=C(/C(=C\c1ccccc1)c1nc2ccccc2[nH]1)c1ccc(Cl)cc1	21	100*	104*	46	53*	267*	-54	x	UPR XBP1 confirm=8
COc1ccccc1-c1oc2ccccc2c1C#CC(C)(C)O	4	15	0	2	0	x	x	x
COc1cccc(-c2cc(-c3cccnc3)c(C#N)c(N)n2)c1	-7	22	-1	-2	0	x	x	x
COC(=O)CSc1nnc(CNc2ccc(F)cc2)o1	6	-2	-1	-1	0	x	x	x
C/C(=N\NC(=O)c1ccccn1)C12CC3CC(CC(C3)C1)C2	-4	14	1	-6	14	x	x	x
OCCC1CN(Cc2ccc3ncccc3c2)CCN1Cc1ccccc1 (centres undefined)	-2	8	1	-3	-1	x	x	x
CC1CCN(Cc2c(C(=O)N/N=C/c3ccc(C(C)(C)C)cc3)nnn2-c2nonc2N)CC1	-4	50*	202*	u	178*	50*	27	x	UPR XBP1 confirm=117*
CCn1c(SCC(=O)N2CCN(c3ccccc3)CC2)nc2c([nH]c3ccccc32)c1=O	5	58*	18	-4	32*	x	28	86*	UPR XBP1 confirm=30
CCN1C(=O)[C@@H]2[C@@H](c3ccc(-c4ccc(F)cc4)c(OC)c3)N3CCCC[C@@]3(C(=O)OC)[C@@H]2C1=O	-12	36	2	-1	2	x	x	x
O=C(NNC(=O)c1csc(-c2ccccc2)n1)c1ccccc1	-1	x	x	2	x	x	x	x
CCc1nnc(NC(=O)CSc2nnc(C(C)NC(=O)c3ccccc3F)n2C)s1 (centres undefined)	-2	15	0	-6	-2	x	x	x
Cc1ccc(C(=O)NC(C#N)=C(Cl)Cl)cc1	x	100*	136*	x	-5	45*	99*	53*
COc1ccc(O)c(/C=N/Nc2nc(Nc3ccccc3)nc(-n3nc(C)cc3C)n2)c1	8	75*	102*	2	0	112*	44*	84*
CC1=C(C(=O)N2CCCC(CCC(=O)NCc3ccc(F)c(F)c3)C2)OCCO1 (centres undefined)	2	-20	1	-3	-2	x	x	x
CCOc1ccc2nc3cc(NCc4ccc(OC)cc4)ccc3c(N)c2c1	-4	97*	71*	34	4	1	85*	15
Cc1cc(C(=O)c2ccc(C(C)(C)C)cc2)c(NC(=O)CCl)s1	2	78*	50*	2	6	94*	-5	x
CC(=O)Nc1ccccc1C(=O)C(=O)Nc1cccc(C(=O)NCC2CCCO2)c1 (centres undefined)	0	8	1	0	-2	x	x	x
CCC1(C(=O)OC)NC(c2ccco2)C2C(=O)N(c3ccc(F)cc3)C(=O)C21 (centres undefined)	10	-49	-1	0	2	x	x	x
CN1CCN(Cc2cc(COCc3ccccc3)c3cccnc3c2O)CC1	10	60*	131*	0	26	54*	75*	30
Cc1cccc(NC(=O)c2nc[nH]c2C(=O)NCCCCCNC(=O)OC(C)(C)C)c1	-6	32	4	13	0	x	x	x
FC(F)(F)c1nnc(-c2ccccc2)nc1Sc1ccccc1	11	52*	201*	33	22	59*	18	x
SMILES	ABHD5 PLIN5 PPI	Mdm2-MdmX inh	UPR CHOP act	Granule exo inh	XBP1 UPR activ	UPR CHOP confirm	Mdm2 MdmX conf	FLuc counter	others
S=C1NCCOCCOCCOCCOCCN1	-6	7	-3	2	-5	x	x	x
COc1ccc(C2c3ccc4ccccc4c3Oc3ncn(CCCN(C)C)c(=N)c32)cc1 (centres undefined)	22*	100*	76*	1	55*	37*	100*	51*	UPR XBP1 confirm=60*
COc1ccc(-c2cc(-c3ccccc3)c(C#N)c(S(C)(=O)=O)n2)cc1	3	90*	103*	2	45*	119*	-24	x	UPR XBP1 confirm=99*
CCOC(=O)CCS(=O)(=O)c1nc(-c2ccccc2)cc(C(F)(F)F)n1	58*	100*	73*	88*	-11	-9	100*	51*
O=C(C#Cc1cccc([N+](=O)[O-])c1)c1ccccc1	30*	73*	134*	70*	-5	188*	63*	52*
O=C(CC1C(=O)NCCN1C(=O)Nc1ccccc1)Nc1ccc2c(c1)OCO2 (centres undefined)	3	31	-2	-1	4	x	x	x
Cc1oc2c(c1C(=O)c1ccccc1)C(=O)C(=O)c1ccccc1-2	-14	97*	67*	102*	-1	-2	72*	0
COC(=O)CC1C(=O)NCCN1C(=O)c1ccc2oc(C(C)C)nc2c1 (centres undefined)	-1	-8	0	-1	-2	x	x	x
Oc1c(C(Nc2ccccn2)c2ccccn2)ccc2cccnc12 (centres undefined)	7	53*	59*	-5	15	71*	71*	45*
Cc1ccc(NC(=O)Cn2ncc(Cl)c(Cl)c2=O)cc1S(=O)(=O)N1CCCCC1	6	100*	88*	2	-8	57*	85*	54*
Cc1ccc(Sc2c([N+](=O)[O-])c(=O)n(C)c3ccccc23)cc1	14	51*	101*	u	1	99*	14	x
COc1cc(O)c(C(CCN2CCCCC2)c2cc(OC)c(OC)c(OC)c2)c(OC)c1 (centres undefined)	0	-8	-1	-8	1	x	x	x
Cc1cccc2sc(NC(=O)c3cc(S(=O)(=O)N(C)C)ccc3N3CCCC3)nc12	1	65*	63*	4	55*	47*	70*	45*	UPR XBP1 confirm=78*
Cc1cc(C)cc(NC(=O)C(OC(=O)Cn2cnc3c2c(=O)n(C)c(=O)n3C)c2ccccc2)c1 (centres undefined)	0	11	1	-7	-4	x	x	x
